# Bioassay records from PubChem BioAssay.
# Scp-1 inhibitor: inhibitors of human Scp-1 phosphatase | inhibition, % at 20 µM | Q9GZU7 | Recombinant Scp1, phosphopeptide, malachite green phosphate absorbance | hit rate 0.88% among 340,000;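 active means inhibition above about 50% at 20 µM, limit read from the data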;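 further: plate controls were DMSO wells with enzyme for no effect and wells lacking enzyme for full effect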
# Target sequence (Q9GZU7 76-261 limits assumed): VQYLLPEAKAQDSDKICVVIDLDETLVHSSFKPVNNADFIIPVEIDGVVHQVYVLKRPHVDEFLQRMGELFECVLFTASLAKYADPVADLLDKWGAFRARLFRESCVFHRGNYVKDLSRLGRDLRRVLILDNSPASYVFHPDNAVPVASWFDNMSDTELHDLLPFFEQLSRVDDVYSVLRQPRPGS
#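 Incubation: 45 min enzyme reaction at room temperature / System: truncated SCP-1 phosphatase (76-261aa) / Reagent: Phospho 17-mer peptide substrate / Buffer or medium: Acidic Tris acetate buffer with magnesium and detergent / Signal: absorbance at 630 nm / Doses: one concentration, 20 µM, with 1.0% DMSO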
# STEP block: blocks human striatal-enriched tyrosine phosphatase; P54829; recombinant STEP, OMFP fluorogenic substrate, fluorescence; inhibition, % at 20 µM; hit rate 0.25% among 360,000; AID 588621;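 active means inhibition at 20 µM, scaled per plate between control wells, above about 37%, limit read from the data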;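 further: 0% = DMSO with enzyme and substrate and 100% = substrate only without enzyme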
#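 System: isolated STEP enzyme; schedule: 20 min enzyme reaction at room temperature, protected from light; medium: Bis-Tris buffer pH 6.0, 2.5 mM DTT, 0.005% Tween 20; signal: fluorescence, 480/540 nm; dosing: single compound dose of 20 µM, 1% DMSO final; also added: OMFP substrate, 25 µM final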
# SUMO1 PPI mod: modulators of human SUMO1-mediated protein-protein interactions; P63165; SUMO1 binding to a labelled peptide, TR-FRET, 1 h; inhibition, % at 20 µM; hit rate 0.33% among 360,000; in the data active means inhibition above about 37%
# Target sequence (P63165 whole entry, looked up): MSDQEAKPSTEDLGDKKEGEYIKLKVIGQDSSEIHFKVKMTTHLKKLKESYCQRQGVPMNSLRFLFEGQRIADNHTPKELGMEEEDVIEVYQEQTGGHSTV
# DNMT1 inh: inhibitors of human DNMT1. inhibition (reported as % activation of signal), % at 10 µM. hit rate 0.83% among 360,000. DNMT1 molecular beacon, Hinp1I cleavage, fluorescence. AID 588458; in the data active means inhibition above about 50%
# LMPTP inh: blocks human LMPTP phosphatase | recombinant LMPTP-A, OMFP fluorogenic substrate, fluorescence intensity | hit rate 0.22% among 360,000 | inhibition, % at 20 µM | P24666;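 active means compounds that cut the enzyme signal by at least half of the control window in the single-dose screen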;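 further: plate controls were DMSO wells with enzyme plus substrate for no effect and substrate without enzyme for full effect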
# Target sequence (P24666 whole entry, looked up): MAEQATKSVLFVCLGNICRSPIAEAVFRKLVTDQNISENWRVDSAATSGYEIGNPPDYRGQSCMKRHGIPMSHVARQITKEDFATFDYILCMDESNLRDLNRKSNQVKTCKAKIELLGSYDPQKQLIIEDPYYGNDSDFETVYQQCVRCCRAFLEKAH
#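 material = LMPTP-A | quantity = 0.625 nM enzyme | reagent = OMFP substrate, 400 µM final | buffer or medium = Bis-Tris pH 6.0, DTT, detergent | detection = endpoint fluorescence intensity from OMFP dephosphorylation | dosing = single 20 µM dose | read-out basis = % inhibition relative to no-enzyme and uninhibited control wells | control set = no-enzyme and uninhibited controls | timing = 50 min at room temperature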
# DNMT1 interf DR: shows spectral interference in the DNMT1 beacon assay; IC50, µM; shares compounds with DNMT1 inh; molecular beacon fluorescence, spectral interference counter-screen; 200 tested, under 10 active; AID 602382
# DNMT1 confirm: DNMT1 inhibition confirmation, single concentration | shares compounds with DNMT1 inh | inhibition, % at 10 µM | DNMT1 molecular beacon HinP1I cleavage, fluorescence | hit rate 8% among 2,300;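 active means average inhibition of at least 30% in the single-concentration confirmation test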
# DNMT1 interf: counter-screen for DNMT1 inhibitors: spectral interference; activation (fluorescence interference), % at 10 µM; shares compounds with DNMT1 inh; AID 602387; DNMT1 molecular beacon spectral interference counterscreen, fluorescence 485/520; hit rate 1% among 2,300;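 active means activation of at least 30% at 10 µM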;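 further: DNMT1 catalytic domain with a HinP1I cleavage step and a FAM/dabcyl DNA beacon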
# STEP conf: STEP (human) phosphatase inhibition, single concentration confirmation; inhibition, % at 20 µM; recombinant STEP, OMFP fluorogenic substrate, fluorescence; hit rate 32% among 520; AID 623866; shares compounds with STEP block;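 further: 0% = enzyme with substrate plus DMSO and 100% = substrate without enzyme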
# * hit, by the source's call; / = no result given; ! = not active in a repeat. This is a sample that favours compounds with a hit; in the whole collection about 1.7% have one here. Unless noted, how the calls were made is not given here.
SMILES,Scp-1 inhibitor,STEP block,SUMO1 PPI mod,DNMT1 inh,LMPTP inh,DNMT1 confirm,DNMT1 interf,others
COc1ccccc1-c1ncn(Cc2cccc(-c3ccccc3)c2)c1-c1cc(C)cc(C)c1,/,/,2.1,/,17.5,/,/,
O=C(NCC1CCN(c2ccc(S(=O)(=O)N3CCOCC3)cc2)CC1)Nc1ccccc1F,-7.9,1.9,6.5,-1.0,0.4,/,/,
C=CCN(C(=O)c1csnn1)C(C(=O)NCc1ccc(F)cc1)c1ccccc1F (stereo unspecified),-9.6,0.7,-5.5,54.1*,-1.2,1.9,4.9,
Clc1ccc2c(N/N=C/c3cccnc3)ccnc2c1,-3.4,-1.4,-9.8,11.7,6.9,/,/,
CCCCC(=O)OCC(=O)c1ccc(OCC)cc1,-6.8,1.2,-2.5,-3.4,-0.8,/,/,
CC(OC(=O)CCN=C1NS(=O)(=O)c2ccccc21)C(=O)c1ccccc1 (stereo unspecified),-5.8,-1.2,7.2,72.2*,-1.0,4.1,2.2,
CCOc1ccccc1NC(=O)COC(=O)CC(C)(C)CC1=NS(=O)(=O)c2ccccc2N1,-8.6,-2.0,-1.6,2.2,-1.4,/,/,
O=C(COC(=O)c1cc(=O)c2ccccc2o1)NCc1ccc(Cl)cc1,/,-1.9,2.7,57.4*,-2.3,0.7,0.8,
COc1ccc(N2CCN(c3ccc(S(=O)(=O)N(C(C)C)C(C)C)cn3)CC2)cc1,-6.4,2.0,3.2,-9.3,1.7,/,/,
O=P(CCc1ccccc1)(c1ccccc1)c1ccccc1,1.9,2.6,-0.4,3.0,1.2,/,/,
O=C1CC2(CCN(C(=O)C3CC(=O)N(c4ccccc4)C3)CC2)Oc2ccccc21 (stereo unspecified),3.9,-0.2,-1.1,0.9,-0.2,/,/,
O=C(c1cccc(-n2cccc2)c1)N1CCN(S(=O)(=O)c2c(F)cccc2F)CC1,28.0,4.3,-0.3,20.2,-8.0,/,/,
NN1C(=O)c2cccc3c(C(=O)O)ccc(c23)C1=O,11.9,1.5,-15.9,3.7,-2.2,/,/,
Cc1ccccc1-c1cccc([C@@H]2C[C@H]3[C@H](CON3C)CN2C(=O)CCc2ccccc2)c1,4.1,-1.0,9.3,77.5*,1.2,2.3,7.8,
O=c1c2c(nc3nc(Cc4ccccc4)[nH]n13)CCC2,-5.9,-4.0,-1.0,60.5*,-0.5,2.5,2.5,
CCCC1=NN2C(=N)/C(=C\c3ccc(SCc4ccco4)o3)C(=O)N=C2S1,80.9*,16.1,50.4*,104.9*,51.4*,14.1,-0.6,
CS(=O)(=O)C1=NN2C(=N)/C(=C\c3ccc(OC(=O)c4ccco4)cc3)C(=O)N=C2S1,34.1,4.0,-5.0,9.5,2.1,/,/,
O=C(CN1C(=O)/C(=C/c2cccc(Cl)c2)SC1=S)NC1C=CS(=O)(=O)C1 (stereo unspecified),-1.4,1.2,-14.9,3.6,1.8,/,/,
O=C(N/N=C/c1cc(Br)ccc1O)c1ccncc1,-17.2,-2.8,-4.0,-0.2,-0.3,/,/,
Cc1cccc(NC(=O)c2cc3c(=O)n4ccccc4nc3n(CC(C)C)c2=N)c1,9.2,1.0,-1.3,62.1*,1.1,0.6,2.3,
Cc1ccc(C(=O)NCCNc2nc3cc(C)c(C)cc3cc2C)cc1,5.0,3.0,24.2,55.8*,1.3,6.2,0.9,
Cc1cc(C)n2c(Br)c(CSc3nc4ccccc4o3)nc2n1,23.0,4.0,10.1,58.5*,5.7,15.4,6.9,
COc1cc2cnc(-c3ccccc3)c(-c3ccc(C#N)cc3)c2cc1OC,24.9,1.0,0.8,1.6,-0.3,/,/,
O=C(c1cccc(-n2cccc2)c1)N1CCN(S(=O)(=O)c2ccccc2)CC1,/,13.3,75.8*,96.8*,37.9,12.4,0.3,
CCOc1ccc(NC(=O)C2CCN(S(=O)(=O)CC)CC2)cc1,-3.7,0.1,-1.6,60.0*,0.4,4.8,3.8,
SMILES,Scp-1 inhibitor,STEP block,SUMO1 PPI mod,DNMT1 inh,LMPTP inh,DNMT1 confirm,DNMT1 interf,others
CCOc1ccc(OCCC(=O)OCC(=O)N(CC)c2c(N)n(Cc3ccccc3)c(=O)[nH]c2=O)cc1,7.1,0.1,-0.4,4.7,-0.6,/,/,
COc1cc([N+](=O)[O-])ccc1NC(=O)CSc1ccccn1,/,-0.4,-27.2,-3.9,0.0,/,/,
CCN(C(=O)CN1C(=O)NC(c2ccccc2)(c2ccc(C)c(C)c2)C1=O)C1CCCCC1 (stereo unspecified),-5.7,-1.5,3.1,-5.9,4.7,/,/,
O=C(O)CCc1ccc(-c2ccccc2)n1CC(=O)O,4.5,0.1,1.7,0.1,-0.5,/,/,
Cc1ccc(C)n1/N=C1/NC(=O)CS1,7.7,7.8,30.2,90.3*,0.1,3.1,1.8,
COC(=O)c1cccc(NC(=O)Cc2coc3cc(OC)ccc23)c1,-10.5,-2.6,1.0,-3.6,0.6,/,/,
COc1cccc(NS(=O)(=O)c2ccc3c(c2)C2C=CCC2C(c2ccc(C(=O)O)cc2)N3)c1 (stereo unspecified),13.6,6.4,44.0*,89.7*,8.8,28.0,1.9,DNMT1 interf DR=>99
Cc1ccc(C(=O)Nc2nc(-c3ccc([N+](=O)[O-])cc3)cs2)o1,-10.1,-2.6,-8.2,51.4*,11.2,4.5,1.6,
CCOc1cc(/C=C2\C(=O)N(c3nc(-c4ccc(Br)cc4)cs3)N=C2c2ccccc2)ccc1O,-16.1,3.9,21.3,95.6*,10.3,92.8*,-4.9,DNMT1 interf DR=>99
COc1ccc(CCNC(=O)CCOc2ccc(C(C)(C)C)cc2)cc1OC,-8.3,2.4,1.5,0.7,1.3,/,/,
Cc1cc(C)cc(Nc2nc(-c3ccc(S(=O)(=O)N4CCCC4)cc3)cs2)c1,-4.4,-1.9,0.0,96.5*,4.2,3.9,6.0,
CCCCc1nc2sc3c(SCC(=O)NCc4ccco4)ncnc3c2c2c1CCC2,46.8,4.9,-110.6,78.2*,2.6,6.0,4.8,
CN1C[C@@H]2[C@@H]3C(=O)N(C)C(=O)[C@@H]3[C@](C)(C1=O)N2C(=O)c1ccc(Cl)cc1,-2.3,0.0,8.6,3.9,0.4,/,/,
CCCCc1c(C)nc2ccc(OC)cc2c1SCCC(=O)O,17.1,0.1,7.5,65.7*,1.5,4.7,2.5,
Cc1ccc(C(=O)Nc2cccc(C(F)(F)F)c2)cc1NC(=O)c1nccn1C,-3.8,1.0,4.5,56.2*!,4.2,0.2,5.4,
CCCSC1=N/C(=C\C=C\c2ccco2)C(=O)S1,69.0*,17.0,32.4,106.1*,56.2*,8.6,2.8,
CC(=O)Nc1ccc(NC(=O)C2CCCN2C(=O)Nc2ccccc2[N+](=O)[O-])cc1 (stereo unspecified),-2.5,85.3*,-24.1,80.3*,-0.3,2.4,6.4,STEP conf=7.1
